Source: ChEMBL document CHEMBL2434899, “Peripherally selective diphenyl purine antagonist of the CB1 receptor” (J Med Chem, 2013)
Each block holds one compound with its values, some of them ahead of it. Activity calls are given as the source filed them.

Key:
Cannabinoid receptor 2 = Cannabinoid receptor 2 (Homo sapiens, UniProt P34972); test: Displacement of [3H]CP55940 from CB2 receptor (unknown origin) expressed in CHO-K1 cells; format: cell-based
Cannabinoid receptor 1 [1] = molecular target: T1, Cannabinoid receptor 1 (Homo sapiens, UniProt P21554); test: Antagonist activity at human CB1 receptor expressed in CHO-K1 cells by intracellular Ca2+ mobilization assay in presence of CP55940; format: functional, cell-based
Outline: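 CHO-K1 cells co-expressing human CB1 and Gαq16; intracellular calcium flux read with fluorescent dye on a 96-well plate reader. Rightward shift of the CP55940 concentration-response curve gives Ke = [ligand]/(DR−1), DR being the CP55940 EC50 ratio with versus without test agent. Averages of 3–6 measurements.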

Homo sapiens = species on record: Homo sapiens; test: Selectivity ratio of Ki for CB2 receptor (unknown origin) to Ki for human CB1 receptor
Cannabinoid receptor 1 [2] = molecular target: T1, Cannabinoid receptor 1; test: Displacement of [3H]CP55940 from human CB1 receptor expressed in CHO-K1 cells; format: cell-based
Nucleic Acid [3] = test: Ratio of drug uptake from brain to plasma in Sprague-Dawley rat at 10 mg/kg, po after 8 hrs by LC-MS analysis; format: ADME, organism-based; parameters: dose 10 mg/kg, route oral
Outline: (§1)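 Male Sprague Dawley rats, 9 weeks old, given 10 mg/kg orally by gavage in corn oil; 3 rats per time point. Un-perfused brain and plasma taken at 1, 2, 4, 8 and 24 h. Plasma, or brain homogenized in ethanol:water, was precipitated with acetonitrile, centrifuged 9000 g for 5 min and analysed by LC-MS/MS (MRM, C18 column).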

Mus musculus [4] = test: Antagonist activity at CB1 receptor in ICR mouse assessed as rectal temperature at 10 mg/kg, po after 30 mins relative to control; format: functional, organism-based; parameters: dose 10 mg/kg
Outline: (§2)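 Adult ICR mice given vehicle or 10 mg/kg oral gavage, then vehicle or 30 mg/kg Δ9-THC i.v. by tail vein 30 min later. Rectal temperature was taken before injection and at 30 min after it, reported as change (°C). At 40 min, time motionless on an elevated ring over 5 min was recorded as % immobility. 5–6 mice per group; factorial ANOVA with Tukey post hoc.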

Mus musculus [5] = test: Reversal of delta9-THC-mediated suppression of antinociceptive activity in ICR mouse assessed as latency period at 10 mg/kg, po administered 30 mins prior to delta9-THC challenge measured after 20 mins by warm water tail withdrawal assay; format: functional, organism-based; parameters: dose 10 mg/kg
Outline: (§3)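 ICR mice had baseline tail-withdrawal latency measured in a 55 °C water bath, then received oral vehicle or 10 mg/kg by gavage, followed 30 min later by i.v. vehicle or 30 mg/kg Δ9-THC. Latency was retested 20 min post-injection with a 10 s cutoff, expressed as %MPE = [(test−control)/(10−control)]×100. 5–6 mice per group; factorial ANOVA with Tukey post hoc.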

[6] = Plasma concentration in Sprague-Dawley rat at 10 mg/kg, po after 4 hrs by LC-MS analysis; format: ADME, organism-based; parameters: dose 10 mg/kg, route oral; outline: as §1
[7] = Plasma concentration in Sprague-Dawley rat at 10 mg/kg, po after 1 hr by LC-MS analysis; format: ADME, organism-based; parameters: dose 10 mg/kg, route oral; outline: as §1
Mus musculus [8] = test: Reversal of delta9-THC-mediated suppression of spontaneous activity in ICR mouse at 10 mg/kg, po administered 30 mins prior to delta9-THC challenge measured after 5 mins; format: functional, organism-based; parameters: dose 10 mg/kg
Outline: (§4)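 ICR mice were gavaged with vehicle or 10 mg/kg, then injected i.v. in the tail vein 30 min later with vehicle or 30 mg/kg Δ9-THC. After 5 min each mouse was placed in an activity chamber for 10 min; horizontal movement was counted as total infrared photobeam interruptions. 5–6 mice per group; factorial ANOVA with Tukey post hoc.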

[9] = Plasma concentration in Sprague-Dawley rat at 10 mg/kg, po after 24 hrs by LC-MS analysis; format: ADME, organism-based; parameters: dose 10 mg/kg, route oral; outline: as §1
Mus musculus [10] = test: Antagonist activity at CB1 receptor in ICR mouse assessed as suppression of spontaneous activity at 10 mg/kg, po after 30 mins; format: functional, organism-based; parameters: dose 10 mg/kg; outline: as §4
Mus musculus [11] = test: Reversal of delta9-THC-mediated suppression of hypothermia in ICR mouse assessed as rectal temperature at 10 mg/kg, po administered 30 mins prior to delta9-THC challenge measured after 30 mins relative to control; format: functional, organism-based; parameters: dose 10 mg/kg; outline: as §2
[12] = Plasma concentration in Sprague-Dawley rat at 10 mg/kg, po after 2 hrs by LC-MS analysis; format: ADME, organism-based; parameters: dose 10 mg/kg, route oral; outline: as §1
Mus musculus [13] = test: Antagonist activity at CB1 receptor in ICR mouse assessed as latency period at 10 mg/kg, po after 30 mins by warm water tail withdrawal assay; format: functional, organism-based; parameters: dose 10 mg/kg; outline: as §3
[14] = Drug uptake in brain of Sprague-Dawley rat at 10 mg/kg, po after 8 hrs by LC-MS analysis; format: ADME, organism-based; parameters: dose 10 mg/kg, route oral; details: read-out: Drug uptake; outline: as §1
Mus musculus [15] = test: Reversal of delta9-THC-mediated suppression of catelepsy in ICR mouse at 10 mg/kg, po administered 30 mins prior to delta9-THC challenge measured after 40 mins; format: functional, organism-based; parameters: dose 10 mg/kg; outline: as §2
Nucleic Acid [16] = test: Ratio of drug uptake from brain to plasma in Sprague-Dawley rat at 10 mg/kg, po after 24 hrs by LC-MS analysis; format: ADME, organism-based; parameters: dose 10 mg/kg, route oral; outline: as §1
[17] = Drug uptake in brain of Sprague-Dawley rat at 10 mg/kg, po after 1 hr by LC-MS analysis; format: ADME, organism-based; parameters: dose 10 mg/kg, route oral; details: read-out: Drug uptake; outline: as §1
Nucleic Acid [18] = test: Ratio of drug uptake from brain to plasma in Sprague-Dawley rat at 10 mg/kg, po after 1 hr by LC-MS analysis; format: ADME, organism-based; parameters: dose 10 mg/kg, route oral; outline: as §1
[19] = Plasma concentration in Sprague-Dawley rat at 10 mg/kg, po after 8 hrs by LC-MS analysis; format: ADME, organism-based; parameters: dose 10 mg/kg, route oral; outline: as §1
Nucleic Acid [20] = test: Ratio of drug uptake from brain to plasma in Sprague-Dawley rat at 10 mg/kg, po after 2 hrs by LC-MS analysis; format: ADME, organism-based; parameters: dose 10 mg/kg, route oral; outline: as §1
[21] = Drug uptake in brain of Sprague-Dawley rat at 10 mg/kg, po after 4 hrs by LC-MS analysis; format: ADME, organism-based; parameters: dose 10 mg/kg, route oral; details: read-out: Drug uptake; outline: as §1
Mus musculus [22] = test: Antagonist activity at CB1 receptor in ICR mouse assessed as catelepsy at 10 mg/kg, po after 30 mins; format: functional, organism-based; parameters: dose 10 mg/kg; outline: as §2
[23] = Drug uptake in brain of Sprague-Dawley rat at 10 mg/kg, po after 24 hrs by LC-MS analysis; format: ADME, organism-based; parameters: dose 10 mg/kg, route oral; details: read-out: Drug uptake; outline: as §1
Nucleic Acid [24] = test: Ratio of drug uptake from brain to plasma in Sprague-Dawley rat at 10 mg/kg, po after 4 hrs by LC-MS analysis; format: ADME, organism-based; parameters: dose 10 mg/kg, route oral; outline: as §1
[25] = Drug uptake in brain of Sprague-Dawley rat at 10 mg/kg, po after 2 hrs by LC-MS analysis; format: ADME, organism-based; parameters: dose 10 mg/kg, route oral; details: read-out: Drug uptake; outline: as §1

Chain of Cannabinoid receptor 2 (P34972 whole entry): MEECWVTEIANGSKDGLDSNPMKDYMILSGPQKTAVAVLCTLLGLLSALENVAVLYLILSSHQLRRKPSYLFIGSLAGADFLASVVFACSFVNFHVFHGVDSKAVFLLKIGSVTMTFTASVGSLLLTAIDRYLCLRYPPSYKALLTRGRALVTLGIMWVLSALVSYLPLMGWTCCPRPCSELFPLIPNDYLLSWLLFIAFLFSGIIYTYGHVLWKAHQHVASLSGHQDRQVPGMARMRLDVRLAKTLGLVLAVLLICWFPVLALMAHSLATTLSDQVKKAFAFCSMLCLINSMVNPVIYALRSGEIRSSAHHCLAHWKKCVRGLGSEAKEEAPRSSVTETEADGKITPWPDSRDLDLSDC
T1 sequence (P21554 whole entry): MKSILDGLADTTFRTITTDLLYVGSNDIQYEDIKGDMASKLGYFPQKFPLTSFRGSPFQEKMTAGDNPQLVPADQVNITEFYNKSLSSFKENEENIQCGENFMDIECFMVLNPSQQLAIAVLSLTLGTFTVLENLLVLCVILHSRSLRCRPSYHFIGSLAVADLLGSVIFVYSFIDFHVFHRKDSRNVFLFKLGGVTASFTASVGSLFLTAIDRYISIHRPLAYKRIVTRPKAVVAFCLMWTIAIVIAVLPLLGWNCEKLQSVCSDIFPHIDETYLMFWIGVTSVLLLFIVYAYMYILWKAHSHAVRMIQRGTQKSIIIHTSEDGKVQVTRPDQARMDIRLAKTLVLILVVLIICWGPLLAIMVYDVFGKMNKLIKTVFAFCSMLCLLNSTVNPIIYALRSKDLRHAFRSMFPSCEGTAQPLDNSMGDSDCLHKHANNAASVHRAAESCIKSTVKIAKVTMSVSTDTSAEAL

Ki (Cannabinoid receptor 2): 60.2 nM
Ke (Cannabinoid receptor 1 [1]): 0.89 nM
Ratio Ki (Homo sapiens): 39
Ki (Cannabinoid receptor 1 [2]): 1.54 nM
Structure (SMILES): O=C(NC1CCN(c2ncnc3c2nc(-c2ccccc2Cl)n3-c2ccc(Cl)cc2)CC1)C1CCCC1

Ke (Cannabinoid receptor 1 [1]): 789 nM
Structure (SMILES): O=C(CCN1CCCCC1)NC1CCN(c2ncnc3c2nc(-c2ccccc2Cl)n3-c2ccc(Cl)cc2)CC1

BPR (Nucleic Acid [3]): 0.03
concentration at 4 h [6]: 1560 ng/mL
concentration at 1 h [7]: 730 ng/mL
Ki (Cannabinoid receptor 2): 1050 nM
concentration at 24 h [9]: 438 ng/mL
concentration at 2 h [12]: 1750 ng/mL
concentration at 8 h [14]: 62.5 ng/mL
Ke (Cannabinoid receptor 1 [1]): 4.9 nM
BPR (Nucleic Acid [16]): 0.01
Ratio Ki (Homo sapiens): 54
Ki (Cannabinoid receptor 1 [2]): 19.5 nM
concentration at 1 h [17]: 24.3 ng/mL
BPR (Nucleic Acid [18]): 0.03
concentration at 8 h [19]: 1960 ng/mL
BPR (Nucleic Acid [20]): 0.04
concentration at 4 h [21]: 103 ng/mL
concentration at 24 h [23]: 5.35 ng/mL
BPR (Nucleic Acid [24]): 0.07
concentration at 2 h [25]: 71.5 ng/mL
Structure (SMILES): CCCCC(=O)NC1CCN(c2ncnc3c2nc(-c2ccccc2Cl)n3-c2ccc(Cl)cc2)CC1
Activity (Mus musculus [4]): inactive
Activity (Mus musculus [5]): inactive
Activity (Mus musculus [8]): inactive
Activity (Mus musculus [10]): inactive
Activity (Mus musculus [11]): inactive
Activity (Mus musculus [13]): inactive
Activity (Mus musculus [15]): inactive
Activity (Mus musculus [22]): inactive

Ki (Cannabinoid receptor 2): 569 nM
Ke (Cannabinoid receptor 1 [1]): 2.9 nM
Ratio Ki (Homo sapiens): 282
Ki (Cannabinoid receptor 1 [2]): 2.02 nM
Structure (SMILES): O=C(CC1CCCC1)NC1CCN(c2ncnc3c2nc(-c2ccccc2Cl)n3-c2ccc(Cl)cc2)CC1

Ke (Cannabinoid receptor 1 [1]): 17 nM
Structure (SMILES): COC(=O)NC1CCN(c2ncnc3c2nc(-c2ccccc2Cl)n3-c2ccc(Cl)cc2)CC1

Ke (Cannabinoid receptor 1 [1]): 2770 nM
Structure (SMILES): NS(=O)(=O)NC1CCN(c2ncnc3c2nc(-c2ccccc2Cl)n3-c2ccc(Cl)cc2)CC1

Ke (Cannabinoid receptor 1 [1]): 140 nM
Structure (SMILES): CN(C)CC(=O)NC1CCN(c2ncnc3c2nc(-c2ccccc2Cl)n3-c2ccc(Cl)cc2)CC1

Ki (Cannabinoid receptor 2): 215 nM
Ke (Cannabinoid receptor 1 [1]): 7.4 nM
Ratio Ki (Homo sapiens): 81
Ki (Cannabinoid receptor 1 [2]): 2.67 nM
Structure (SMILES): CC(C)CCC(=O)NC1CCN(c2ncnc3c2nc(-c2ccccc2Cl)n3-c2ccc(Cl)cc2)CC1

Ki (Cannabinoid receptor 2): 835 nM
Ke (Cannabinoid receptor 1 [1]): 3.3 nM
Ratio Ki (Homo sapiens): 249
Ki (Cannabinoid receptor 1 [2]): 3.35 nM
Structure (SMILES): O=C(NC1CCN(c2ncnc3c2nc(-c2ccccc2Cl)n3-c2ccc(Cl)cc2)CC1)C1CCCCC1

Ki (Cannabinoid receptor 2): 4500 nM
Ke (Cannabinoid receptor 1 [1]): 1.05 nM
Ratio Ki (Homo sapiens): 738
Ki (Cannabinoid receptor 1 [2]): 6.1 nM
Structure (SMILES): O=S(=O)(NC1CCN(c2ncnc3c2nc(-c2ccccc2Cl)n3-c2ccc(Cl)cc2)CC1)C(F)(F)F

Structure (SMILES): O=C(NC1CCN(c2ncnc3c2nc(-c2ccccc2Cl)n3-c2ccc(Cl)cc2)CC1)Oc1ccccc1
Ki (Cannabinoid receptor 2): 10600 nM
Ki (Cannabinoid receptor 1 [2]): 2.55 nM

Ki (Cannabinoid receptor 2): 426 nM
Ke (Cannabinoid receptor 1 [1]): 2.3 nM
Ratio Ki (Homo sapiens): 119
Ki (Cannabinoid receptor 1 [2]): 3.57 nM
Structure (SMILES): CCOC(=O)NC1CCN(c2ncnc3c2nc(-c2ccccc2Cl)n3-c2ccc(Cl)cc2)CC1

Structure (SMILES): O=C(CC1CCCCC1)NC1CCN(c2ncnc3c2nc(-c2ccccc2Cl)n3-c2ccc(Cl)cc2)CC1
Ki (Cannabinoid receptor 2): 2360 nM
Ke (Cannabinoid receptor 1 [1]): 2.1 nM
Ki (Cannabinoid receptor 1 [2]): 1.93 nM

Ki (Cannabinoid receptor 2): 89.5 nM
Ke (Cannabinoid receptor 1 [1]): 5.4 nM
Ratio Ki (Homo sapiens): 22
Ki (Cannabinoid receptor 1 [2]): 4.01 nM
Structure (SMILES): CC(C)CC(=O)NC1CCN(c2ncnc3c2nc(-c2ccccc2Cl)n3-c2ccc(Cl)cc2)CC1
